# Measurements reported in PMC9311154 (British Journal of Clinical Pharmacology, 2022).
# “And” between values parts separate entries of the source, which are not always exact repeats. Equal entries are not always repeated. “Also recorded” adds a separate entry of the source. Where two headings read alike, the source gives them in different places. Marks after values point to notes of the source that are not given here.
# How the values were obtained:
# [1] = animal models; cited from earlier work
# FXI = FXI concentration; format: in vivo, human; conditions: compared with placebo
# Procedure, shortened: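 Healthy men randomised to the oral test compound (25/50/100 mg once daily or 25 mg twice daily) or placebo. Single dose day 1, washout days 2–3, repeat dosing days 4–11, final dose day 12, after an overnight fast of at least 10 h on profiling days. FXI concentration measured by microtitre-plate ELISA with polyclonal antibodies. Descriptive summary only.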
# Safety and tolerability [2] = format: in vivo, human
# Procedure, shortened: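 Randomised, single-blind, placebo-controlled dose escalation in healthy men, 36 on active and 12 on placebo. Adverse events counted as treatment-emergent if they began or worsened after first study medication, up to 7 days post-treatment. Also assessed: physical examination, vital signs, 12-lead ECG and clinical laboratory tests. All participants dosed at least once were analysed descriptively.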
# [3] = BAY 2433334 pharmacokinetics in plasma and urine, Parts A and B; format: in vivo, human; conditions: for tmax: median (range)
# Safety and tolerability [4] = format: in vivo, human; remark: listed apart in the source
# C1 esterase inhibitor = C1 esterase inhibitor activity; format: in vivo, human; conditions: compared with placebo
# Procedure, shortened: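 Healthy men given the oral test compound (25, 50 or 100 mg once daily, or 25 mg twice daily) or placebo: single dose on day 1, washout days 2–3, dosing days 4–11, once-daily dose day 12. C1 esterase inhibitor activity measured in plasma by chromogenic substrate kit on a coagulation analyser, per manufacturer's instructions. Summarised descriptively, with no prespecified formal statistics.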
# [5] = test system: activated partial thromboplastin time (aPTT); conditions: whole blood or plasma, in vitro and ex vivo; cited from earlier work
# [6] = test system: activated partial thromboplastin time (aPTT); experiment: aPTT; format: in vivo, human
# prothrombin time (PT) = experiment: Prothrombin time; format: in vivo, human; conditions: compared with placebo
# [7] = multiple once‐daily dosing for 9 consecutive days
# [8] = 25 mg multiple dose + midazolam
# [9] = 25 mg treatment sequence, Total (N = 24)
# [10] = 75 mg multiple dose + midazolam
# [11] = 75 mg treatment sequence, Total (N = 24)
smiles,measurement,setting,value
CC[C@@H](C(=O)Nc1ccc(C(N)=O)c(F)c1)n1cc(OC)c(-c2cc(Cl)ccc2-n2cc(C(F)(F)F)nn2)cc1=O [BAY 2433334],Reduction in thrombus weight,[1],dose‐dependent reductions
same,Effect on FXI concentrations,FXI,no significant effect
same,Adverse event(s) of special interest: Bleeding,Safety and tolerability [2]; 25 mg BID,0 Number (%)
same,Any adverse event(s) of special interest,Safety and tolerability [2]; 25 mg BID,1 (11.1%) Number (%)
same,Any study drug‐related adverse event(s),Safety and tolerability [2]; 25 mg BID,0 Number (%)
same,Any study procedure‐related adverse event(s),Safety and tolerability [2]; 25 mg BID,2 (22.2%) Number (%)
same,TEAE: Medical device site urticaria,Safety and tolerability [2]; 25 mg BID,1 (11.1%) Number (%)
same,Adverse event(s) of special interest: Investigations,"Safety and tolerability [2]; 25 mg BID, Glutamate dehydrogenase increased",1 (11.1%) ^e Number (%)
same,Adverse event(s) of special interest: Bleeding,Safety and tolerability [2]; 25 mg OD,0 Number (%)
same,Any adverse event(s) of special interest,Safety and tolerability [2]; 25 mg OD,1 (11.1%) Number (%)
same,Any study drug‐related adverse event(s),Safety and tolerability [2]; 25 mg OD,0 Number (%)
same,Any study procedure‐related adverse event(s),Safety and tolerability [2]; 25 mg OD,1 (11.1%) Number (%)
same,TEAE: Medical device site urticaria,Safety and tolerability [2]; 25 mg OD,0 Number (%)
same,Adverse event(s) of special interest: Investigations,"Safety and tolerability [2]; 25 mg OD, Amylase increased",1 (11.1%) ^c Number (%)
same,Adverse event(s) of special interest: Bleeding,Safety and tolerability [2]; 50 mg OD,0 Number (%)
same,Any adverse event(s) of special interest,Safety and tolerability [2]; 50 mg OD,1 (11.1%) Number (%)
same,Any study drug‐related adverse event(s),Safety and tolerability [2]; 50 mg OD,0 Number (%)
same,Any study procedure‐related adverse event(s),Safety and tolerability [2]; 50 mg OD,3 (33.3%) Number (%)
same,TEAE: Medical device site urticaria,Safety and tolerability [2]; 50 mg OD,0 Number (%)
same,Adverse event(s) of special interest: Investigations,"Safety and tolerability [2]; 50 mg OD, Lipase increased",1 (11.1%) ^d Number (%)
same,Adverse event(s) of special interest: Bleeding,Safety and tolerability [2]; 100 mg OD,0 Number (%)
same,Any adverse event(s) of special interest,Safety and tolerability [2]; 100 mg OD,1 (11.1%) Number (%)
same,Any study procedure‐related adverse event(s),Safety and tolerability [2]; 100 mg OD,1 (11.1%) Number (%)
same,TEAE: Medical device site urticaria,Safety and tolerability [2]; 100 mg OD,1 (11.1%) Number (%)
same,Any study drug‐related adverse event(s),"Safety and tolerability [2]; 100 mg OD, Headache",2 Number (%) and 2 (22.2%) ^b Number (%)
same,Adverse event(s) of special interest: Investigations,"Safety and tolerability [2]; 100 mg OD, Lipase increased",1 (11.1%) ^d Number (%)
same,Adverse events leading to discontinuation,Safety and tolerability [2]; Parts A or B,No adverse events leading to discontinuation
same,Adverse event(s) of special interest: Bleeding,Safety and tolerability [2]; Total BAY 2433334 (n = 36),0 Number (%)
same,Adverse event(s) of special interest: Investigations,Safety and tolerability [2]; Total BAY 2433334 (n = 36),4 (11.1%) Number (%)
same,Any adverse event(s) of special interest,Safety and tolerability [2]; Total BAY 2433334 (n = 36),4 (11.1%) Number (%)
same,Any study drug‐related adverse event(s),Safety and tolerability [2]; Total BAY 2433334 (n = 36),2 (5.6%) Number (%)
same,Any study procedure‐related adverse event(s),Safety and tolerability [2]; Total BAY 2433334 (n = 36),7 (19.4%) Number (%)
same,TEAE: Medical device site urticaria,Safety and tolerability [2]; Total BAY 2433334 (n = 36),2 (5.6%) Number (%)
same,Adverse events related to bleeding,Safety and tolerability [2]; all study parts,no clinically relevant adverse events related to bleeding
same,Serious adverse events,Safety and tolerability [2]; all study parts,no serious adverse events were reported
same,Tolerability,Safety and tolerability [2]; all study parts,well tolerated
same,"Effects on vital signs, ECG or clinical laboratory investigations",Safety and tolerability [2]; other than the anticipated prolongation of aPTT,No clinically relevant effects
same,Dose proportionality of AUC and Cmax in plasma,"[3]; 25–100 mg OD, single and multiple dosing, Part A",dose proportional; also recorded: appeared to increase dose proportionally
same,"arithmetic mean renal elimination (%AE,ur) of unchanged drug",[3]; after multiple dosing,10.1–13.5%
same,"RLIN, range",[3]; after once‐daily administration,1.03–1.08
same,"arithmetic mean renal elimination (%AE,ur) of unchanged drug",[3]; after single‐dose administration,7.61–13.4 % of the dose
same,"geometric mean terminal half‐life (t1/2), range across treatment groups",[3]; day 1,14.0 to 15.9 h
same,tmax,"[3]; day 1, 25 mg BID group",3.00 (1.00–5.98) h
same,tmax,"[3]; day 1, 25 mg OD",2.00 (1.48–5.98) h
same,tmax,"[3]; day 1, 50 mg OD",2.00 (0.750–4.00) h
same,tmax,"[3]; day 1, 100 mg OD",3.97 (1.47–6.00) h
same,"apparent oral clearance, geometric means","[3]; day 1, across treatment groups",3.68 to 4.09 L/h
same,"median time to Cmax, range across treatment groups","[3]; day 1, all treatment groups",2.00 to 3.97 h
same,tmax,"[3]; day 12, 25 mg BID",1.50 (1.00–6.00) h
same,tmax,"[3]; day 12, 25 mg OD",4.00 (1.00–6.03) h
same,tmax,"[3]; day 12, 50 mg OD",3.00 (0.750–6.05) h
same,tmax,"[3]; day 12, 100 mg OD",4.00 (1.50–6.00) h
same,"apparent oral clearance, geometric means","[3]; day 12, across treatment groups",3.39 to 4.04 L/h
same,"mean terminal half‐life (t1/2), range across treatment groups","[3]; day 12, after multiple dosing",15.8 to 17.8 h
same,"median time to Cmax, range across once‐daily groups","[3]; day 12, once‐daily dosing",3.00 to 4.00 h
same,"RAAUC geometric mean, range",[3]; [7],1.50–1.72
same,"RACmax geometric mean, range",[3]; [7],1.41–1.63
same,Adverse event(s) of special interest,Safety and tolerability [4]; [8],0 Number (%)
same,Study drug‐related adverse event(s),Safety and tolerability [4]; [8],0 Number (%)
same,Study procedure‐related adverse event(s),Safety and tolerability [4]; [8],0 Number (%)
same,Adverse event(s) of special interest,Safety and tolerability [4]; 25 mg multiple dose alone,0 Number (%)
same,Study drug‐related adverse event(s),Safety and tolerability [4]; 25 mg multiple dose alone,0 Number (%)
same,Study procedure‐related adverse event(s),Safety and tolerability [4]; 25 mg multiple dose alone,1 (4.2%) Number (%)
same,Adverse event(s) of special interest,Safety and tolerability [4]; 25 mg single dose + midazolam,0 Number (%)
same,Study drug‐related adverse event(s),Safety and tolerability [4]; 25 mg single dose + midazolam,0 Number (%)
same,Study procedure‐related adverse event(s),Safety and tolerability [4]; 25 mg single dose + midazolam,0 Number (%)
same,Adverse event(s) of special interest,Safety and tolerability [4]; [9],0 Number (%)
same,Study drug‐related adverse event(s),Safety and tolerability [4]; [9],0 Number (%)
same,Study procedure‐related adverse event(s),Safety and tolerability [4]; [9],4 (16.7%) Number (%)
same,Adverse event(s) of special interest,Safety and tolerability [4]; [10],0 Number (%)
same,Study drug‐related adverse event(s),Safety and tolerability [4]; [10],0 Number (%)
same,Adverse event(s) of special interest,Safety and tolerability [4]; 75 mg multiple dose alone,0 Number (%)
same,Study drug‐related adverse event(s),Safety and tolerability [4]; 75 mg multiple dose alone,0 Number (%)
same,Study procedure‐related adverse event(s),Safety and tolerability [4]; 75 mg multiple dose alone,0 Number (%)
same,Adverse event(s) of special interest,Safety and tolerability [4]; 75 mg single dose + midazolam,0 Number (%)
same,Study drug‐related adverse event(s),Safety and tolerability [4]; 75 mg single dose + midazolam,0 Number (%)
same,Study procedure‐related adverse event(s),Safety and tolerability [4]; 75 mg single dose + midazolam,0 Number (%)
same,Adverse event(s) of special interest,Safety and tolerability [4]; [11],0 Number (%)
same,Study drug‐related adverse event(s),Safety and tolerability [4]; [11],0 Number (%)
same,Study procedure‐related adverse event(s),Safety and tolerability [4]; [11],2 (8.3%) Number (%)
same,Study drug‐related TEAEs,Safety and tolerability [4]; Part C,No study drug‐related TEAEs
same,Participants who discontinued study medication because of TEAEs,"Safety and tolerability [4]; Part C, 75 mg",2 participants
same,Effect on complement C1 esterase inhibitor activity,C1 esterase inhibitor,no significant effect
same,Prolongation of aPTT,[5],concentration‐dependent prolongation
same,Prolongation of aPTT,[6]; Parts A and B,dose‐dependent prolongation
same,first time point at which prolongation of aPTT was apparent,[6]; after dosing,30 min
same,time of maximal aPTT prolongation after dosing,[6]; in vivo,approximately 4 h
same,Effect on PT (absolute and INR values),prothrombin time (PT),no effect
